Hits are enriched below; roughly 2.1% of the tested compounds scored in any of these assays.
MC4R barr agon: agonists of human melanocortin 4 receptor (MC4R) beta-arrestin. P32245. U2OS MC4R beta-arrestin complementation, luminescence; percent of melanotan II response, DMSO zero. activation, % at 8.9 µM. 0.98% of 360,000 active;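 active means activation above a per-plate cutoff, the mean activation of sample wells on that plate plus 3 SD, cut at about 8% in these data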
Target sequence (P32245 whole entry, looked up): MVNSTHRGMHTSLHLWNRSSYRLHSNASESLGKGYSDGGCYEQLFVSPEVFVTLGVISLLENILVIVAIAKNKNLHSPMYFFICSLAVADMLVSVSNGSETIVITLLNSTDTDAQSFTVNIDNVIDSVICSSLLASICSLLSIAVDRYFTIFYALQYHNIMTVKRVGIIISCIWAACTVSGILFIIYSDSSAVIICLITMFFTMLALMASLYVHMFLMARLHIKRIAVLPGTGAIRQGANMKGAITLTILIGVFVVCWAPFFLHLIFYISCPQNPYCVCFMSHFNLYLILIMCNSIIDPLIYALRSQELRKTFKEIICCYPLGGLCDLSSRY
SMARCA2 act: increases SMARCA2 function in MMTV reporter cells; activation, % at 9.1 µM; AID 652017; MG213 cells, MMTV-luciferase reporter, dexamethasone, overnight; 1% of 370,000 active; in the data active means activation above about 7.8%;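 further: 0% = vehicle wells and 100% = reference activator wells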
MC4R antagonist: blocks human MC4R cAMP signaling; P32245; MC4R-expressing cells, MTII-stimulated cAMP, LANCE TR-FRET; inhibition, % at 6.5 µM; 0.48% of 360,000 active; AID 540295;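 active means inhibition above its plate's cutoff, the mean of tested wells on that plate plus 3 SD, cut at about 29% in these data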;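 further: 0% = Melanotan II alone and 100% = Melanotan II plus saturating MCL0020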
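Assay system: U2OS cells stably expressing human melanocortin 4 receptor (MC4R) / Dosing: 6.5 µM / Timing: compound 30 min, challenge 1 h, detection 1 h / Measured by: Eu-cAMP/anti-cAMP TR-FRET, emission 671 nm / Replicates: singlicate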
F508del corr: CFTR F508del correction in bronchial cells | CFBE cells, YFP halide quenching; stimulated with forskolin plus potentiator P3; % fluorescence drop versus neutral controls | activity (quench increase), % at 7.58 µM | 0.36% of 350,000 active;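 active means mean added fluorescence quench of at least 8% versus neutral control, with both replicates also reaching 8%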;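 further: cells transiently co-express mutant CFTR-F508del with the halide-sensitive YFP; corrector assay measuring rescue of mutant channel to the surface after 24 h compound exposure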
* hit, by the source's call; nt = no result shown.

SMILES | MC4R barr agon | SMARCA2 act | MC4R antagonist | F508del corr
C[C@H]1CN([C@@H](C)CO)C(=O)c2cc(NS(=O)(=O)c3ccccc3)ccc2O[C@@H]1CN(C)S(=O)(=O)c1ccc(Cl)cc1 | nt | nt | nt | -2
O=C(C[C@@H]1CC[C@H]2[C@@H](COC[C@@H](O)CN2Cc2ccncc2)O1)NCc1ccncc1 | nt | nt | nt | -3
Cc1csc(NC(=O)Cc2ccccc2Cl)n1 | -1 | -1 | 6 | 1
CCCN1C(=O)/C(=C\C=C2\N(CC)c3ccccc3C2(C)C)SC1=S | -3 | 3 | 5 | 16*
COc1ccc(Cl)cc1/C=C1/C(=O)ON=C1C | -1 | -3 | 9 | 1
Cc1nc2sc(C(=O)Nc3ccccc3)c(N)c2c(C)c1[N+](=O)[O-] | 9.3* | 0 | -9 | 3
CCn1nc(C)cc1-c1nnc(SCC(=O)Nc2ccccc2)n1CCCOC | -2 | -2 | 0 | 1
COC(=O)Cn1c(=NC(=O)c2cc(-c3cccs3)nc3ccccc23)sc2cc(S(N)(=O)=O)ccc21 | -4 | -2 | 24 | 9.5*
C[C@@H]1CN([C@@H](C)CO)C(=O)c2cc(NC(=O)CCN3CCOCC3)ccc2O[C@@H]1CN(C)S(=O)(=O)c1cn(C)cn1 | nt | nt | nt | 0
C[C@H]1CN([C@@H](C)CO)C(=O)c2cc(NC(=O)Cc3cn(C)c4ccccc34)ccc2O[C@H]1CN(C)C(=O)Nc1cccc2ccccc12 | nt | nt | nt | 0
Cc1ccc(-c2noc(CCC(=O)Nc3cc(C)ccn3)n2)cc1 | 9.2* | 2 | 11 | nt
Cc1ccc(S(=O)(=O)N2CCC(C(=O)NCC3CC3)CC2)cc1 | 1 | 0 | 20 | -1
NC(=O)N=Nc1c2[nH]c3ccccc3nc-2c2ccccc12 | 2 | 7 | -6 | 22*
CC(=NNC(=S)N1CCCCC1)c1cccc(C)n1 | -3 | -3 | 15 | 12*
C[C@@H]1CCCCO[C@@H](CN(C)C)[C@H](C)CN([C@H](C)CO)C(=O)c2cc(NS(=O)(=O)c3ccccc3)ccc2O1 | nt | nt | nt | 0
Cc1cccc(OCCNC(=S)NC(=O)c2cncc(Br)c2)c1 | 9.3* | 0 | 0 | 0
Cc1noc(C)c1NC(=O)N(C)C[C@H]1Oc2c(NS(=O)(=O)c3cn(C)cn3)cccc2C(=O)N([C@@H](C)CO)C[C@H]1C | nt | nt | nt | 0
Cc1cc2oc(C(=O)NCCc3ccc(S(N)(=O)=O)cc3)c(C)c2cc1C | -4 | 0 | 16 | 12*
COc1ccc2c3c(ccc2c1)C(=O)/C(=C/O)CC3 | 26* | 1 | 11 | 0
C[C@H](CO)N1C[C@H](C)[C@H](CN(C)C(=O)NC2CCCCC2)Oc2cc(C#Cc3cccc(F)c3)ccc2S1(=O)=O | nt | nt | nt | 8.4*
CC(C)(C)C(=O)Nc1ccc(S(=O)(=O)NC2=NCCCCC2)cc1 | 0 | 1 | 2 | 15*
Cc1cccc(OCCC(=O)Nc2ccc(F)c(Cl)c2)c1 | 8.9* | -3 | -1 | nt
COc1ccc(N(C(=O)CCl)C(C(=O)NCCc2ccccc2)c2cccs2)cc1 (configuration not stated) | 12* | -6 | 28 | -5
O=C(CN1CCN(S(=O)(=O)c2ccc(Br)cc2)CC1)N/N=C/c1ccc(Br)s1 | 9.0* | -4 | -5 | 1
C[C@@H]1CN([C@@H](C)CO)C(=O)c2cccc(NC(=O)NC3CCCCC3)c2O[C@H]1CN(C)C(=O)NC1CCCCC1 | nt | nt | nt | -1
SMILES | MC4R barr agon | SMARCA2 act | MC4R antagonist | F508del corr
CCOC(=O)CNC(=O)CCCCCC(=O)NCC(=O)OCC | 0 | -1 | 9 | nt
C[C@H](CO)N1C[C@H](C)[C@H](CN(C)C(=O)C2CCCCC2)OCCCC[C@H](C)Oc2ccc(NC(=O)c3ccccc3)cc2C1=O | nt | nt | nt | -2
CCc1ccc(N2C(=O)/C(=C/c3cccs3)N(CC(=O)OC)C2=S)cc1 | 9.1* | -3 | 2 | nt
CCN(CC(=O)Nc1ccc(NC(C)=O)cc1)C(=O)CCN1C(=O)c2cccc([N+](=O)[O-])c2C1=O | -2 | -3 | 5 | 3
CO[C@H]1CN(C)C(=O)c2cc(NC(=O)C3CC3)ccc2OC[C@H](C)NC[C@@H]1C | nt | nt | nt | 1
Cc1ccc(-c2cc(C(=O)NCc3ccco3)no2)cc1 | 1 | 1 | 16 | 0
COCCNc1nc(Oc2cccc(NC(C)=O)c2)c2sc(-c3ccccc3)cc2n1 | 9.1* | -1 | 23 | 0
COc1cccc(NC(=O)c2cccc(C(=O)Nc3cccc(OC)c3)c2)c1 | 0 | -2 | 2 | 0
FC(F)(F)c1nc2ccccc2nc1N/N=C/c1c(Cl)cccc1Cl | 8.3* | 2 | -9 | nt
O=C(NCC1CCCCC1)[C@@H]1[C@@H](CO)[C@@H]2Cn3c(ccc(-c4ccncc4)c3=O)[C@H]1N2 | nt | nt | nt | 0
O=C(O)CCn1cc(/C=C/C(=O)c2ccc(Cl)cc2)c(-c2ccc(Br)cc2)n1 | -1 | 1 | 35* | -1
S=C1NC2=C(CCCC2=C2SCCCS2)C(c2ccccc2)N1 (configuration not stated) | 0 | 2 | 15 | -3
Nc1c(C(=O)c2ccco2)oc2ccccc12 | nt | 7 | nt | 14*
C[C@H]1CN([C@@H](C)CO)S(=O)(=O)c2ccc(C#Cc3ccccc3F)cc2O[C@H]1CN(C)C(=O)c1ccc2c(c1)OCO2 | nt | nt | nt | 9.6*
Cc1ccc2cc(CN(CC3CCCO3)C(=S)Nc3ccccc3)c(=O)[nH]c2c1C (configuration not stated) | 0 | -2 | -7 | 12*
Cc1ccc(Nc2nc(-c3cccnc3)nc3ccccc23)cc1 | -1 | -2 | 5 | 12*
CCCCNC(=O)CSc1nc2ccc(C)cc2[nH]1 | -3 | -4 | 3 | 17*
CN1/C(=C\C=C2/SC(=S)NC2=O)C(C)(C)c2ccccc21 | -3 | -6 | -4 | 25*
C[C@@H]1CN([C@@H](C)CO)C(=O)CCCn2cc(nn2)CO[C@@H]1CN(C)C(=O)Nc1ccc(C(C)(C)C)cc1 | nt | nt | nt | -2
CN(C(=O)c1ccccc1C(=O)OCC(=O)Nc1ccc(S(N)(=O)=O)cc1)c1ccccc1 | -4 | -2 | 4 | 8.2*
CC1CCC2(CC1)NC(=O)N(CC(=O)Nc1ccc3c(c1)OCCCO3)C2=O (configuration not stated) | 0 | 3 | 2 | 0
Cc1ccc2nc(/C(C#N)=C\c3ccc([N+](=O)[O-])o3)[nH]c2c1 | 766* | -1 | -47 | nt
COc1ccc2nc(/C(C#N)=C\c3ccc(Oc4ccc([N+](=O)[O-])cn4)cc3)[nH]c2c1 | -1 | 12* | -3 | nt
Cc1ccc(OCCNC(=O)c2cncc(Br)c2)cc1C | -1 | 1 | 8 | nt
Cn1cnc(S(=O)(=O)N[C@H]2C=C[C@H](CC(=O)NCC3CCCCC3)O[C@H]2CO)c1 | nt | nt | nt | 0
CCCc1nn(C)c(C(=O)Nc2ccc3ccccc3c2)c1Cl | 9.4* | 2 | 14 | nt
CCOC(=O)c1c(C)[nH]c(C)c1C(=O)COC(=O)c1ccc([N+](=O)[O-])s1 | -2 | -2 | -2 | 9.3*

Screening data (PubChem BioAssay)
